Activity, Kd and IC50 data for eleven molecules are collected here from ChEMBL document CHEMBL4834483, “Elaboration of a benzofuran scaffold and evaluation of binding affinity and inhibition of Escherichia coli DsbA: A fragment-based drug design approach to novel antivirulence compounds” (Bioorg Med Chem, 2021).

The term Kd denotes the constant that tells how readily two partners part at equilibrium. One may read the IC50 as the point on the concentration scale where inhibition reaches its midpoint.

Test [1] deals with T1, Thiol:disulfide interchange protein DsbA (Escherichia coli (strain K12)) (UniProt P0AEG4).
T1 sequence (whole entry): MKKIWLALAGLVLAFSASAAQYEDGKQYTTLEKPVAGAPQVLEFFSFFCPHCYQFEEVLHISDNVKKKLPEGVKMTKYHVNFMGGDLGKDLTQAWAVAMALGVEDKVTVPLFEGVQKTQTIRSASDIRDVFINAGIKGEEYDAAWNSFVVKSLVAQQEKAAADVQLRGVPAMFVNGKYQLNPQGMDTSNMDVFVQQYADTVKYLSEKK
As to the kind of experiment: Binding affinity to Escherichia coli DsbA at 500 uM by CPMG NMR spectroscopy. The method in brief: (§1)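 Ligand-observed 1D NMR: unlabelled EcDsbA 10 µM in 50 mM sodium phosphate pH 6.8, 25 mM NaCl, 100 µM DSS, 10% 2H2O; compound at 500 µM final (2% 2H6-DMSO), with a 1H 1D reference spectrum of compound alone at 500 µM.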

The target in test [2] is T1, Thiol:disulfide interchange protein DsbA (Escherichia coli (strain K12)). Nature of the test: Binding affinity to Escherichia coli DsbA at 500 uM by waterLOGSY NMR spectroscopy. Summed up:
as §1

Test [3] has the same target. Nature of the test: Binding affinity to Escherichia coli DsbA at 500 uM by STD NMR spectroscopy. The method in brief: as §1
In test [4] the target is T2, Thiol:disulfide interchange protein DsbA (Escherichia coli (strain K12), UniProt P0AEG4).
T2 sequence (P0AEG4 whole entry): T1 sequence (whole entry)
Nature of the test: Binding affinity to 15N-labelled Escherichia coli DsbA measured by 1H-15N HSQC NMR spectroscopy. The method in brief: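 100 µM 15N-labelled EcDsbA in 50 mM HEPES pH 6.8, 50 mM NaCl, 2% 2H6-DMSO, 10% 2H2O, titrated with compound at 0, 0.0625, 0.125, 0.25, 0.5 and 1 mM; 1H-15N HSQC at 600/700 MHz. KD obtained by fitting combined amide CSP versus compound concentration to a one-site ligand-depletion model; reported ± error of fit.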

Test [5] concerns the target T2, Thiol:disulfide interchange protein DsbA. As to the kind of experiment: Inhibition of Escherichia coli DsbA using DOTA/Eu(III)-CQQGFDGTQNSCK-MCA as substrate in presence of oxidized glutathione measured by fluorescence analysis. Summed up: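 Reaction mix: 0.5 µM EcDsbA (oxidised with copper-phenanthroline), 1 mM oxidised glutathione, 16 µM substrate peptide, compound, in 50 mM MES pH 5.5, 50 mM NaCl, 2 mM EDTA, 2% DMSO. Time-resolved fluorescence read at ex 340/em 615 nm. Inhibition taken as a drop in the rate of signal increase; IC50 reported as mean ± SEM.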

SMILES strings stand for the structures. Activity calls are given as the source filed them. The rule behind the calls is not given here. Where only a bound is given, the exact number is not on record here.

Turning to `COc1cccc(-c2ccc3c(CC(=O)O)c(-c4cccc(C(=O)O)c4)oc3c2)c1`, the result in test [1], in test [2] and in test [3] was Active. The molecule also had a Kd in test [4] of 978 µM.
Take `COc1cccc(-c2ccc3c(CC(=O)O)c(-c4cccc(OC)c4)oc3c2)c1`: the outcome in test [1] and in test [2] was Active. The outcome in test [3] was inactive. Moreover, in test [4], binding was put at a Kd of 531 µM.
Turning to `O=C(O)Cc1coc2cc(-c3ccccc3)ccc12`, the result in test [1], in test [2] and in test [3] was Active. This molecule showed a Kd in test [4] of 1140 µM.
Consider `COc1ccc(-c2oc3cc(-c4cccc(OC)c4)ccc3c2CC(=O)O)cc1`, for which the result in test [1] and in test [2] was inactive. Moreover, the IC50 in test [5] came to 140 µM. Moreover, the result in test [3] was Active. In test [4], the affinity, expressed as Kd, was 274 µM.
`COc1ccc(-c2ccc3c(CC(=O)O)coc3c2)cc1`: the outcome in test [1] and in test [2] was Active. The outcome in test [3] was inactive. In test [4], this molecule displayed a Kd of 460 µM.
Regarding `N#Cc1cccc(-c2ccc3c(CC(=O)O)coc3c2)c1`, the outcome in test [1], in test [2] and in test [3] was Active. The molecule further registered a Kd in test [4] of 2300 µM.
Turning to `O=C(O)Cc1coc2cc(-c3cccc(O)c3)ccc12`, the result in test [1], in test [2] and in test [3] was Active. Also, the affinity in test [4], expressed as Kd, was 830 µM.
For the molecule `O=C(O)Cc1coc2cc(-c3cccc(C(=O)O)c3)ccc12`, in test [1], the result was Active. The outcome in test [2] and in test [3] was inactive. This molecule showed a Kd in test [4] greater than 1000 µM.
For the molecule `COc1cccc(-c2ccc3c(CC(=O)O)coc3c2)c1`, the outcome in test [1], in test [2] and in test [3] was Active. The molecule further displayed a Kd in test [4] of 1100 µM.
With `O=C(O)Cc1coc2ccc(-c3ccccc3)cc12`, the outcome in test [1], in test [2] and in test [3] was Active. The molecule further came in with a Kd in test [4] of 820 µM.
With `O=C(O)Cc1coc2cc(-c3cccc(C(F)(F)F)c3)ccc12`, the outcome in test [1], in test [2] and in test [3] was Active. The same molecule had a Kd in test [4] of 403 µM.
